Compounds with a hit are over-represented: about 3.7% of the library has one in this group of screens.
JMJD2C inh: inhibitors of human GASC-1 (JMJD2C) demethylase; Q9H3R0; GST-JMJD2C(1-420) H3K9me3 demethylation, DELFIA europium; inhibition, % at 2.35 µM; hit rate 0.069% among 330,000; AID 2099;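 active means more than half of a compound's replicate wells show inhibition beyond 50%, single wells judged on their own value; inconclusive means some, but no more than half, of replicates pass 50% inhibition; inactive means no replicate passes 50% inhibition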;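 further: signal counts dimethyl H3K9 product captured on neutravidin plate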
SR-BI DiI-HDL act: activators of SR-BI mediated HDL lipid uptake; CHO ldlA[mSR-BI] cells, DiI-HDL uptake fluorescence, 3 h; 100 = double the neutral-control signal; activation, % at 12.5 µM; hit rate 0.096% among 320,000;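 active means mean replicate activation of at least 60% and every replicate at or above 60%; inconclusive means mean or all-replicate condition met, but not both; inactive means mean below 60% and not all replicates reaching 60%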
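material = CHO ldlA[mSR-BI] cells | medium = Ham's F12 with 0.5% BSA, HEPES 25 mM, pH 7.4 | reagent = fluorescent DiI-HDL, 10 µg/mL final | compound dosing = single-point compound dose | incubation = 3 h, 37 °C | measured by = bottom-read fluorescence, 550/595 nm | measure = HDL uptake via cellular fluorescence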
GAA850 FXN act: frataxin GAA850 promoter activation; HEK293 lucGAA850 FXN promoter luciferase reporter, 24 h; percent of 10 µM SAHA response; activation, % at 6 µM; hit rate 0.56% among 360,000; AID 540364;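 active means activation above the average of all compounds screened plus 3 SD, cutoff fixed separately per campaign, cut at about 7.5% in these data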
AHR act: activates the human aryl hydrocarbon receptor; P35869; AHR-responsive luciferase reporter cells, luminescence; activation, % at 5 µM; hit rate 2.5% among 320,000; AID 2796; in the data active means activation above about 47%
SR-BI DiI inh: mouse SR-BI HDL lipid transfer inhibition; Q61009; ldlA[mSR-BI] CHO cells, DiI-HDL uptake fluorescence, 3 h; inhibition, % at 12.5 µM; hit rate 0.96% among 320,000; AID 488896;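 active means mean replicate inhibition of at least 70% and a set share of replicates each scoring 70 or more; inconclusive means meets just one of the two criteria; inactive means fails both criteria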
DiI quencher: counter-screen for SR-BI lipid transfer inhibitors: DiI fluorescence quenchers; hit rate 20% among 470; shares compounds with SR-BI DiI inh; AID 540326; AC50, µM (highest dose often 35 µM); cell-free DiI-HDL fluorescence quenching, 30 min;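 active means quenching, a falling signal, with AC50 below a set limit tied to the top valid dose, actives reach about 32 µM in these data; inconclusive means no clear call, values can overlap the other calls; inactive means rising signal, and the rest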
GAA30 FXN cntr: GAA30 FXN promoter activation counter-screen | shares compounds with GAA850 FXN act | HEK293 lucGAA30 FXN promoter luciferase, 24 h; DMSO = 0%, 5 µM ipriflavone = 100% | activation, % at 6 µM | hit rate 66% among 1,900 | AID 588350;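 active means mean activation above the mean of solvent-only control wells plus 3 SD, cut at about 22% in these data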;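 further: counterscreen of GAA850 promoter hits where activity marks nonselective or luminescence artifacts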
FXN GAA850 conf: GAA850 FXN promoter activation confirmation; shares compounds with GAA850 FXN act; HEK293 lucGAA850 FXN promoter luciferase reporter, 24 h; 100% = activation by SAHA; activation, % at 6 µM; hit rate 86% among 1,900; AID 588351;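 active means mean activation above a set limit taken from the primary screen, cut at about 8% in these data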
Hits are given with their value; i = inactive; ? = inconclusive; nt = no result shown.

SMILES	JMJD2C inh	SR-BI DiI-HDL act	GAA850 FXN act	AHR act	SR-BI DiI inh	GAA30 FXN cntr	FXN GAA850 conf	others
O=C(c1ccc(-c2ccc([N+](=O)[O-])cc2)o1)N1CCCCC1	i	i	8.5	i	i	125	44
CCN(C(=O)CSc1nnc(-c2ccccc2)n1C)C1CCS(=O)(=O)C1 (stereo not given)	i	i	i	i	i	nt	nt
CCNc1nc(Cl)nc(-c2cn(-c3ccccc3)c3ccccc23)n1	i	i	i	62.1	72.1	nt	nt	DiI quencher=i
COc1ccccc1-n1cnc2cc(NCc3ccco3)ccc21	i	i	i	i	76	nt	nt	DiI quencher=i
Cc1oncc1C(=O)Nc1ccc2ccccc2c1	i	i	i	nt	i	nt	nt
CC(=O)c1ccc(NC(=S)N(C)C2CCN(C)CC2)cc1	i	i	14	i	i	22	i
O=C(N/N=C/C=C\c1ccco1)c1ccccn1	i	nt	7.7	i	nt	63.0	37.8
COc1cc(/C=C/C(=O)OCC(=O)c2ccc[nH]2)cc(OC)c1OC	i	i	i	i	?	nt	nt	DiI quencher=i
CS(=O)(=O)c1ccc(C(=O)OCc2nnc(-c3ccccc3)o2)cc1[N+](=O)[O-]	i	i	8.5	nt	i	i	70
Cc1cc(Nc2ccc(Cl)cc2)nc(NCc2ccccc2)n1	i	i	14	i	i	i	10
N#CCCN(C(=O)COC(=O)CCc1c[nH]c2ccccc12)c1ccc(F)cc1	i	i	i	i	i	nt	nt	DiI quencher=i
CC(C)CCOP(=O)(c1ccc(N(C)C)cc1)C(O)c1ccccc1 (stereo not given)	i	i	8.2	i	i	i	i
O=C(CCc1ccc(S(=O)(=O)NCCc2ccccc2)cc1)NCc1ccc2c(c1)OCO2	i	i	i	i	i	nt	nt
Cc1ccc(-c2nc(CC(=O)Nc3cccc(S(=O)(=O)NC4=NCCC4)c3)cs2)cc1	i	i	i	i	i	nt	nt
Oc1csc(Cc2nc(-c3ccc4ccccc4c3)cs2)n1	i	i	10	83	?	63	43	DiI quencher=16µM
COc1cccc(NC(=O)C2(S(=O)(=O)c3ccc(Cl)cc3)CC2)c1	i	nt	i	i	nt	nt	nt
CCS/C(N)=N/N=C/c1cc(C)ccc1O	i	i	i	i	i	nt	nt
CN(C)c1ccc(O)c2c1CC1CC3C(N(C)C)C(=O)C(C(N)=O)=C(O)[C@@]3(O)C(=O)C1=C2O (stereo not given in full)	i	i	25.0	i	i	23.6	i
COc1ccc(C)cc1S(=O)(=O)N(C)CC(=O)NCc1ccncc1	i	nt	i	i	nt	nt	nt
CCOc1ccc2nc(SCC#N)c(C#N)cc2c1	i	nt	8.2	i	i	108	32
COc1ccc(-c2cnn3c4c(c(C)nc23)CCN4C(C)C)cc1OC	i	i	9.8	i	i	80	36
Cc1ccc(-c2nn(-c3ccccc3)cc2/C=N/NS(=O)(=O)c2ccccc2)cc1	i	i	8.4	i	i	81	23
CCCn1c(SC(C)C(=O)N2CCOCC2)nc2ccc(Br)cc2c1=O (stereo not given)	i	i	i	i	i	nt	nt
CN(Cc1ccccc1F)C(=O)c1ccccc1Sc1ccccc1C#N	i	i	i	i	i	nt	nt
